Laboratory results taken from ChEMBL document CHEMBL3611976, “Synthesis of new 4-phenylpyrimidine-2(1H)-thiones and their potency to inhibit COX-1 and COX-2” (Eur J Med Chem, 2015).
Active and inactive are the calls of the source. No cut-off for these calls is given here.

Key:
[1] = target: T1, Prostaglandin G/H synthase 2 (Homo sapiens) (UniProt P35354); experiment: Inhibition of COX2 in differentiated human THP1 cells assessed as […] LPS-induced COX2 gene expression at 50 ug/ml preincubated for 1 hr followed by LPS induction measured after 3 hrs by real-time PCR analysis; assay type: cell-based; conditions: THP-1
T1 sequence (whole entry): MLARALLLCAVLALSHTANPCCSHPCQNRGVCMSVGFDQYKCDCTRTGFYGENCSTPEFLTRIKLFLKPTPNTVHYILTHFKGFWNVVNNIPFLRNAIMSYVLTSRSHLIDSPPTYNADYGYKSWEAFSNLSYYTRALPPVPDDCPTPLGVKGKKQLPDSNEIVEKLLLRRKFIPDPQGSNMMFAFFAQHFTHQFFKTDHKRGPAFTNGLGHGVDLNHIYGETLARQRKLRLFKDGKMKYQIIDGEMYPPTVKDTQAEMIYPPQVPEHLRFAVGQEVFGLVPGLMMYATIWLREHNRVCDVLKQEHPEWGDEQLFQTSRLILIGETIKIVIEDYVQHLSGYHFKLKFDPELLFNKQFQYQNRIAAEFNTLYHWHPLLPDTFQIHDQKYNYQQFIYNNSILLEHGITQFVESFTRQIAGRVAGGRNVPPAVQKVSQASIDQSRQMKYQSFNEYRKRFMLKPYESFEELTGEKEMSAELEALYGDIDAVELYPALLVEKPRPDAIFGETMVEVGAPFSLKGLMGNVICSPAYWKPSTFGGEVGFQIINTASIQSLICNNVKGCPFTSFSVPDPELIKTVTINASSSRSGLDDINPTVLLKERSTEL
Procedure, shortened: (§1)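 THP-1 monocytes differentiated to macrophages with 12 nM PMA for 48 h. Cells were treated with compound ([…]) for 1 h, with 0.1% DMSO as calibrator. They were then stimulated with LPS O55:B5 at 7.5 ng/ml, except the DMSO well, for another 3 h. Cells were washed twice with cold PBS. Total RNA was extracted and reverse-transcribed. TaqMan qPCR was run in duplicate with GAPDH as reference.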

[2] = Downregulation of NF-kappaB1 gene expression in differentiated human THP1 cells stimulated with LPS at 50 ug/ml preincubated for 1 hr followed by LPS stimulation measured after 3 hrs by real-time PCR analysis; assay type: functional, cell-based; conditions: THP-1; procedure, shortened: as §1
[3] = target: Prostaglandin G/H synthase 1 (Ovis aries) (UniProt P05979); experiment: Inhibition of ram seminal vesicles COX-1 using arachidonic acid as substrate at 50 ug/ml preincubated for 5 mins followed by substrate addition after 20 mins by competitive PGE2 EIA method
Sequence of Prostaglandin G/H synthase 1 (Ovis aries) (P05979 whole entry, looked up): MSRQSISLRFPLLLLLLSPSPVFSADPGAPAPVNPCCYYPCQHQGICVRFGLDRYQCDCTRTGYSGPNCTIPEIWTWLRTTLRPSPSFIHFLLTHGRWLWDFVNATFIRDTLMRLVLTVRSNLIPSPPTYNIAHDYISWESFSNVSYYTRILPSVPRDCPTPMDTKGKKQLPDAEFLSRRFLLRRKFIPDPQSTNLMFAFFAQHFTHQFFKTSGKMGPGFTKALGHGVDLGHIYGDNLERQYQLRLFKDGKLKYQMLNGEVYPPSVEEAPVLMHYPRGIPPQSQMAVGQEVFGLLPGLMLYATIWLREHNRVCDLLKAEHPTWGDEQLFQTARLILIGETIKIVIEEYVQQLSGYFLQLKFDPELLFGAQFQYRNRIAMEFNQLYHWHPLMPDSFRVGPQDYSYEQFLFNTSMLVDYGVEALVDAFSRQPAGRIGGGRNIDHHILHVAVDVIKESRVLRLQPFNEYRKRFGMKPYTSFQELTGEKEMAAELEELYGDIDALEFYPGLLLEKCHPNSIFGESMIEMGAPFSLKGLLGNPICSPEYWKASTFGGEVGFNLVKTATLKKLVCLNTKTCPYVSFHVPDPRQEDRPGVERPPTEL

[4] = target: T2, Prostaglandin G/H synthase 2 (Ovis aries, UniProt P79208); experiment: Inhibition of sheep placental cotyledons COX-2 using arachidonic acid as substrate preincubated for 5 mins followed by substrate addition after 20 mins by competitive PGE2 EIA method
T2 sequence (P79208 whole entry): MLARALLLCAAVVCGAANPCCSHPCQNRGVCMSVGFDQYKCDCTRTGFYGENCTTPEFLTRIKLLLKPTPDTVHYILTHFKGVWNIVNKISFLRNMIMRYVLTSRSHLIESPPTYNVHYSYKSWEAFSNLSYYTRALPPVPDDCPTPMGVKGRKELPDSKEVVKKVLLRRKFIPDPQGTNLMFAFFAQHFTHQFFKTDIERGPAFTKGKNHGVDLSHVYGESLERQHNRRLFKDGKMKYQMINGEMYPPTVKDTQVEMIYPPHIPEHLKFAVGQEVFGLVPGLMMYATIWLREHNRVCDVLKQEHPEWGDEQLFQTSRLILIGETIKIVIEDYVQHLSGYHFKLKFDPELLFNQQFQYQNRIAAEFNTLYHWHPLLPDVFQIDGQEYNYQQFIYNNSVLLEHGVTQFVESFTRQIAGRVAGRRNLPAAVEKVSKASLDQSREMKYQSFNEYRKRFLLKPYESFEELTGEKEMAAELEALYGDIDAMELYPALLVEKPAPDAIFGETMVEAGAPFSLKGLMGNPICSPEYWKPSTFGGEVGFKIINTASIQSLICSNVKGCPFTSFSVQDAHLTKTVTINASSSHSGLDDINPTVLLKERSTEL
Procedure, shortened: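 Purified sheep placental PGHS-2 at 0.2 units/well in 0.1 M Tris/HCl with 18 mM epinephrine hydrogen tartrate, hematin and Na EDTA. Samples were preincubated for 5 min at room temperature, then arachidonic acid in ethanol was added to start the reaction. After 20 min at 37 °C the reaction was stopped with 10% formic acid. PGE2 was measured by competitive EIA absorbance, and inhibition was calculated relative to a blank.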

| SMILES | inhibition [1] | Activity [2] | inhibition [3] | IC50 [4] |
| --- | --- | --- | --- | --- |
| CC1=CC(c2ccccc2)NC(=S)N1 (stereo unspecified) | Active | Active | inactive |  |
| CC1=CC(c2ccccc2[N+](=O)[O-])NC(=S)N1 (racemic) | Active | Active | 53% | 50 µM |
| COc1ccc(C2C=C(C)NC(=S)N2)cc1 (racemic) |  |  | 33.2% |  |
| CC1=CC(c2ccccc2Cl)NC(=S)N1 (racemic) |  |  | 3.06% |  |
| CC1=CC(C(C)C)NC(=S)N1 (racemic) |  |  | inactive |  |
| CC1=CC(c2ccc(Cl)cc2)NC(=S)N1 (racemic) |  |  | 10.3% |  |
| CC1=CC(c2ccc(C(F)(F)F)cc2)NC(=S)N1 (racemic) |  |  | 0.92% |  |
| CC1=CC(c2ccc(Br)cc2)NC(=S)N1 (racemic) |  |  | 15.4% |  |
| CC1=CC(c2ccc([N+](=O)[O-])cc2)NC(=S)N1 (racemic) |  |  | 29.8% |  |
| CC1=CC(c2ccc(Cl)cc2Cl)NC(=S)N1 (racemic) |  |  | inactive |  |
| CC1=CC(c2ccc(F)cc2)NC(=S)N1 (racemic) |  |  | inactive |  |
